Experimental findings from ChEMBL document CHEMBL3774332, “Synthesis, biological evaluation and molecular modeling of pseudo-peptides based statine as inhibitors for human tissue kallikrein 5” (Eur J Med Chem, 2016) are described below.

Series [1] addresses Kallikrein-6 (Homo sapiens) (UniProt Q92876). Nature of the series: Inhibition of human KLK6 using Abz-KLRSSKQ-EDDnp as substrate at 10 to 100 uM preincubated for 5 mins followed by substrate addition by spectrofluorimetric analysis. Put shortly: (§1)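 Residual-activity screen in 50 mM Tris–HCl, pH 7.5. Compound stocks in DMSO:H2O 1:1 were diluted to 10 µM final, and in some runs raised to 100 µM. Inhibitor was incubated with enzyme for 5 min at 37°C. Substrate was then added: Abz-KLRSSKQ-EDDnp for KLK1, KLK5 and KLK6, or Abz-KLYSSKQ-EDDnp for KLK7. Fluorescence was read at ex 320 nm, em 420 nm and compared with an inhibitor-free control.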

The target in series [2] is Kallikrein-5 (Homo sapiens) (UniProt Q9Y337). Nature of the series: Inhibition of human KLK5 using Abz-KLRSSKQ-EDDnp as substrate at 10 to 100 uM preincubated for 5 mins followed by substrate addition by spectrofluorimetric analysis. A digest of the protocol:
as §1

The nature of series [3]: Solubility in aqueous buffer solution at >1 uM. The class given is physicochemical. Put shortly: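 Solubility was tested in the aqueous assay buffer (50 mM Tris–HCl, pH 7.5) before enzymatic assays, at concentrations above 1.0 µM.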
For series [4], the target named is Kallikrein-7 (Homo sapiens) (UniProt P49862). Nature of the series: Inhibition of human KLK7 using Abz-KLYSSKQ-EDDnp as substrate at 10 to 100 uM preincubated for 5 mins followed by substrate addition by spectrofluorimetric analysis. Put shortly: as §1
Chain of Kallikrein-7 (Homo sapiens) (P49862 30-253 limits assumed): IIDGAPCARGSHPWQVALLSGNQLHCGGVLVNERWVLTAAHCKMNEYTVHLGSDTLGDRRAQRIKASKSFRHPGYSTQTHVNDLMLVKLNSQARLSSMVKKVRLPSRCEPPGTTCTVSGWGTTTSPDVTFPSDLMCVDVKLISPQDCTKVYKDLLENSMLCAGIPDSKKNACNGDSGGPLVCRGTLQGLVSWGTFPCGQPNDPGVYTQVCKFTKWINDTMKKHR
Series [5] concerns the target Kallikrein-1 (Homo sapiens) (UniProt P06870). Nature of the series: Inhibition of human KLK1 using Abz-KLRSSKQ-EDDnp as substrate at 10 to 100 uM preincubated for 5 mins followed by substrate addition by spectrofluorimetric analysis. Put shortly: as §1
Series [6] concerns the target Kallikrein-7 (Homo sapiens) (UniProt P49862). In words: Inhibition of human KLK7 using Abz-KLYSSKQ-EDDnp as substrate at >1 uM preincubated for 5 mins followed by substrate addition by spectrofluorimetric analysis.
For series [7], the target named is Kallikrein-6 (Homo sapiens) (UniProt Q92876). Nature of the series: Inhibition of human KLK6 using Abz-KLRSSKQ-EDDnp as substrate at >1 uM preincubated for 5 mins followed by substrate addition by spectrofluorimetric analysis.
Series [8] has as its target Kallikrein-5 (Homo sapiens) (UniProt Q9Y337). Nature of the series: Inhibition of human KLK5 using Abz-KLRSSKQ-EDDnp as substrate at >1 uM preincubated for 5 mins followed by substrate addition by spectrofluorimetric analysis.
In series [9] the target is Kallikrein-1 (Homo sapiens) (UniProt P06870). Nature of the series: Inhibition of human KLK1 using Abz-KLRSSKQ-EDDnp as substrate at >1 uM preincubated for 5 mins followed by substrate addition by spectrofluorimetric analysis.
Chain of Kallikrein-1 (Homo sapiens) (P06870 25-262 limits assumed): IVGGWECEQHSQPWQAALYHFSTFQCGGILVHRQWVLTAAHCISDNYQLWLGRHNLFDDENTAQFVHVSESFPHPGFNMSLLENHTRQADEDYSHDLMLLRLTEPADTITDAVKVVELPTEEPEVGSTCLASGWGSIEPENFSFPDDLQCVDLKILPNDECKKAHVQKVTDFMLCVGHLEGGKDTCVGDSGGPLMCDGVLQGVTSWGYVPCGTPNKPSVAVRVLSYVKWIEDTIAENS
Series [10] concerns the target T1, Kallikrein-5 (Homo sapiens, UniProt Q9Y337).
T1 sequence (Q9Y337 whole entry): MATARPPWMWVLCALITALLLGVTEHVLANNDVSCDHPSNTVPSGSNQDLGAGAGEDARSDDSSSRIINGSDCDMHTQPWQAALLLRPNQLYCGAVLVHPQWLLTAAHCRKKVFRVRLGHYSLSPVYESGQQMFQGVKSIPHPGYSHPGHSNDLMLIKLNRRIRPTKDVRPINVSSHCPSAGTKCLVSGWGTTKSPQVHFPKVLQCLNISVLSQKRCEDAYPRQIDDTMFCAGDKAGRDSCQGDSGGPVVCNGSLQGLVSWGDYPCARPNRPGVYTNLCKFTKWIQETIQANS
In words: Competitive inhibition of human KLK5 using Abz-KLRSSKQ-EDDnp as substrate preincubated for 5 mins followed by substrate addition by Lineweaver-Burk plot analysis. Put shortly:
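Human KLK5 (0.02 µg) was preincubated with inhibitor for 5 min at 37°C in 50 mM Tris–HCl, pH 7.5. Reaction was started with FRET substrate Abz-KLRSSKQ-EDDnp and read by fluorescence (ex 320 nm, em 420 nm). Initial rates were measured without inhibitor and at four inhibitor concentrations. Ki was taken as the x-intercept of 1/V0 versus inhibitor concentration at constant substrate. Mode was assigned from Lineweaver–Burk plots.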

Series [11] addresses Kallikrein-7 (Homo sapiens) (UniProt P49862). Nature of the series: Inhibition of human KLK7 using Abz-KLYSSKQ-EDDnp as substrate at 10 uM preincubated for 5 mins followed by substrate addition by spectrofluorimetric analysis. A digest of the protocol: as §1
Series [12] deals with Kallikrein-1 (Homo sapiens) (UniProt P06870). In words: Inhibition of human KLK1 using Abz-KLRSSKQ-EDDnp as substrate at 10 uM preincubated for 5 mins followed by substrate addition by spectrofluorimetric analysis. Put shortly: as §1
Series [13] has as its target Kallikrein-6 (Homo sapiens) (UniProt Q92876). Nature of the series: Inhibition of human KLK6 using Abz-KLRSSKQ-EDDnp as substrate at 10 uM preincubated for 5 mins followed by substrate addition by spectrofluorimetric analysis. A digest of the protocol:
as §1

The target in series [14] is Kallikrein-5 (Homo sapiens) (UniProt Q9Y337). In words: Inhibition of human KLK5 using Abz-KLRSSKQ-EDDnp as substrate at 10 uM preincubated for 5 mins followed by substrate addition by spectrofluorimetric analysis. A digest of the protocol:
as §1

Series [15] has as its target T1, Kallikrein-5. Nature of the series: Inhibition of human KLK5 using Abz-KLRSSKQ-EDDnp as substrate preincubated for 5 mins followed by substrate addition by spectrofluorimetric analysis. Put shortly: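 Assay in 50 mM Tris–HCl, pH 7.5, with 0.02 µg human KLK5 and inhibitor incubated 5 min at 37°C before adding Abz-KLRSSKQ-EDDnp. Fluorescence was read at ex 320 nm, em 420 nm. IC50 came from rates at five or more inhibitor concentrations across 0.01–1.0 µM. Values are means ± SD of three independent experiments.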

Activity calls are given as the source filed them. The calls are words filed in the database; no cut-off is given here.

`CC(C)[C@H](NC(=O)C[C@H](O)[C@H](Cc1ccccc1)NC(=O)OC(C)(C)C)C(=O)O`: the inhibition entry in series [1], in series [2], in series [4] and in series [5] was “inactive” throughout. In [3], the solubility entry is reported as “soluble”.

In the case of `CC(C)[C@H](NC(=O)C[C@H](O)[C@H](Cc1ccccc1)NC(=O)OC(C)(C)C)C(=O)N[C@H]1CO[C@H]2[C@@H]1OC[C@H]2OCc1ccccc1`, the inhibition result in [6], in series [7], in series [8] and in [9] was “inactive” throughout. Further, the solubility entry in series [3] was “Insoluble”.

With `CC(C)(C)OC(=O)N[C@@H](Cc1ccccc1)[C@@H](O)CC(=O)N[C@@H](Cc1ccccc1)C(=O)O`, the inhibition entry in [1], in series [2], in [4] and in series [5] was “inactive” each time. Further, the solubility result in series [3] is “soluble”.

As for `CC(C)(C)OC(=O)N[C@@H](Cc1ccccc1)[C@@H](O)CC(=O)N1CCC[C@H]1C(=O)N[C@H]1CO[C@H]2[C@@H]1OC[C@H]2OCc1ccccc1`, the inhibition entry in series [6], in series [7], in [8] and in series [9] was “inactive” throughout. In addition, the solubility result in [3] is reported as “Insoluble”.

Turning to `COC(=O)[C@@H](NC(=O)C[C@H](O)[C@H](Cc1ccccc1)NC(=O)OC(C)(C)C)C(C)C`, in series [10], affinity was put at a Ki of 130 nM. For the same compound, the inhibition entry in series [11], in [12] and in series [13] was “inactive” throughout. Moreover, in series [14], the inhibition entry was “Active”. Further, the solubility entry in series [3] is given as “soluble”. In addition, the IC50 in [15] was 115 nM.

In series [10], `COC(=O)[C@H](Cc1ccccc1)NC(=O)C[C@H](O)[C@H](Cc1ccccc1)NC(=O)OC(C)(C)C` showed a Ki of 120 nM. Further, the inhibition result in series [11], in series [12] and in [13] was “inactive” in each case. In addition, the inhibition entry in [14] is “Active”. The solubility result in series [3] is reported as “soluble”. Also, in series [15], the IC50 turned out to be 112 nM.

On to `COC(=O)[C@@H]1CCCN1C(=O)C[C@H](O)[C@H](Cc1ccccc1)NC(=O)OC(C)(C)C`, for which, in series [10], the Ki came out at 130 nM. The inhibition entry in [11], in series [12] and in [13] was “inactive” each time. The inhibition entry in series [14] is “Active”. Moreover, the solubility result in series [3] was “soluble”. Also, the IC50 in series [15] is 122 nM.

For the compound `CC(C)(C)OC(=O)N[C@@H](Cc1ccccc1)[C@@H](O)CC(=O)N[C@@H](Cc1ccccc1)C(=O)N[C@H]1CO[C@H]2[C@@H]1OC[C@H]2OCc1ccccc1`, the inhibition entry in series [6], in series [7], in series [8] and in series [9] was “inactive” throughout. Further, the solubility entry in series [3] was “Insoluble”.

Consider `CC(C)(C)OC(=O)N[C@@H](Cc1ccccc1)[C@@H](O)CC(=O)N1CCC[C@H]1C(=O)O`, for which the inhibition result in series [1], in [2], in series [4] and in series [5] was “inactive” each time. Further, in series [3], the solubility entry is given as “soluble”.
